# Experimental data from ChEMBL document CHEMBL3045646, “Synthesis and antityrosinase activities of alkyl 3,4-dihydroxybenzoates” (J Agric Food Chem, 2011).
# pIC50, pKi: −log10 of the molar value. Active and inactive are the calls of the source. The calls are words filed in the database; no cut-off is given here.
# Assays:
# [1] = target: T1, Tyrosinase (Agaricus bisporus) (UniProt O42713); assay: Uncompetitive inhibition of Agaricus bisporus (mushroom) tyrosinase assessed as […] in Km and Vm without change in Km/Vm using L-DOPA as substrate by Line-weaver burk plot analysis
# T1 sequence (whole entry): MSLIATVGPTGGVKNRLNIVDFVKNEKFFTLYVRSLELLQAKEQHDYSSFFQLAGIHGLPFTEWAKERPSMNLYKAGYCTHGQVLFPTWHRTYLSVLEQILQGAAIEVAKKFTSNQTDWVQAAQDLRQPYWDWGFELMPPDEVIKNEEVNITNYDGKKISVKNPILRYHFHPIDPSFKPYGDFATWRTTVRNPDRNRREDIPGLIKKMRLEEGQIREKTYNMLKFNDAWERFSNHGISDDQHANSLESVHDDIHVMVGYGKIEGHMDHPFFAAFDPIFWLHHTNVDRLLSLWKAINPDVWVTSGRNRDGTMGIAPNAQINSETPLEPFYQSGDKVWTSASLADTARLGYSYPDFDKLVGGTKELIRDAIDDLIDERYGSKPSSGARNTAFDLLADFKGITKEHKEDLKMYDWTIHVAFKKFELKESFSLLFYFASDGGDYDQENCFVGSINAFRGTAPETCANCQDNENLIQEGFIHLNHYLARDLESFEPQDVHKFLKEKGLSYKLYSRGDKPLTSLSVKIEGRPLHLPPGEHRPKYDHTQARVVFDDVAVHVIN
# In short: (§1)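 L-DOPA oxidation by mushroom tyrosinase at 30 °C, pH 6.8, with inhibitor at 0, 50, 100, 150 and 200 μM, read at 475 nm. Inhibition type came from Lineweaver–Burk plots (1/v vs 1/[S]). K_IS came from a secondary plot of 1/V_m (or apparent K_m/V_m) against inhibitor concentration.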
# [2] = target: T2, Tyrosinase (Agaricus bisporus, UniProt O42713); assay: Inhibition of Agaricus bisporus (mushroom) tyrosinase-catalyzed oxidation of L-DOPA substrate by spectrophotometric analysis
# T2 sequence (O42713 whole entry): T1 sequence (whole entry)
# In short: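 Diphenolase activity of mushroom tyrosinase (6.67 μg/mL final) with 0.5 mM L-DOPA in 50 mM sodium phosphate pH 6.8, 30 °C. Inhibitors added from DMSO, 3.3% DMSO final; DMSO-only controls. Rate from slope of linear A475 progress curve. IC50 = concentration giving 50% activity loss.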
# [3] = target: T2, Tyrosinase; assay: Inhibition of Agaricus bisporus (mushroom) tyrosinase using L-DOPA as substrate by secondary plot analysis; in short: as §1
# [4] = target: T1, Tyrosinase (Agaricus bisporus); assay: Reversible inhibition of Agaricus bisporus (mushroom) tyrosinase assessed as remaining enzyme activity using L-DOPA as substrate by spectrophotometric analysis
# In short: (§2)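 Reversibility tested with L-DOPA as substrate in pH 6.8 phosphate buffer at 30 °C, with A475 read-out. Remaining activity was plotted against enzyme concentration at several inhibitor levels, with inhibitor series of 0–200, 0–100 or 0–80 μM. Lines through the origin were taken as reversible, and parallel lines not through the origin as irreversible.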
# [5] = target: T1, Tyrosinase (Agaricus bisporus); assay: Irreversible inhibition of Agaricus bisporus (mushroom) tyrosinase assessed as remaining enzyme activity using L-DOPA as substrate by spectrophotometric analysis; in short: as §2
# [6] = target: T1, Tyrosinase (Agaricus bisporus); assay: Uncompetitive inhibition of Agaricus bisporus (mushroom) tyrosinase assessed as […] in Km and Vm without change in Km/Vm using L-DOPA as substrate at 50 uM by Line-weaver burk plot analysis; in short: as §1
# [7] = test system: Plutella xylostella; assay: Downregulation of tyrosinase inactive precursor, PxPPO gene expression in newly molted second-instar larval stage of Plutella xylostella (diamondback moth) at 2.5 to 40 mg/ml after 72 hr by real-time quantitative PCR analysis; assay type: functional, organism-based
# In short: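 Compound in acetone, diluted to 2.5, 5, 20 and 40 mg/mL and spread on feed surface in wells. Larvae reared at 27 ± 2 °C, 70% humidity, 14:10 h light:dark. Whole-body PxPPO2 transcripts measured 72 h after treatment by real-time qPCR (95 °C 10 s; 45 cycles of 95 °C 5 s / 60 °C 20 s), with melting-curve check, normalized to GAPDH.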
# [8] = test system: Plutella xylostella; assay: Insecticidal activity against second-instar larval stage of Plutella xylostella (diamondback moth) assessed as inhibition of insect development and molting at 40 mg/ml after 3 days (reference value: 0.95 cm); assay type: functional
# In short: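 Compound dissolved in acetone, diluted (2.5–40 mg/mL) and spread over feed surface. Larvae kept at 27 ± 2 °C, 70% humidity, 14:10 h light:dark photoperiod. Larval body length recorded after 3 days.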
# [9] = target: T1, Tyrosinase (Agaricus bisporus); assay: Irreversible inhibition of Agaricus bisporus (mushroom) tyrosinase assessed as remaining enzyme activity at >75 uM using L-DOPA as substrate by spectrophotometric analysis; in short: as §2
# [10] = target: T1, Tyrosinase (Agaricus bisporus); assay: Reversible inhibition of Agaricus bisporus (mushroom) tyrosinase assessed as remaining enzyme activity at <50 uM using L-DOPA as substrate by spectrophotometric analysis; in short: as §2
SMILES,inhibition [1],pIC50 [2],pKi [3],inhibition [4],inhibition [5],inhibition [6],inhibition [7],Activity [8] [cm],inhibition [9],inhibition [10]
"CCCCCCCOC(=O)c1ccc(O)c(O)c1 [HEPTYL 3,4-DIHYDROXYBENZOATE]",Active,3.50,3.87,Active,–,–,–,–,–,–
"CCCCCCCCCOC(=O)c1ccc(O)c(O)c1 [NONYL 3,4-DIHYDROXYBENZOATE]",–,4.09,–,–,Active,–,–,–,–,–
"CCCCCCOC(=O)c1ccc(O)c(O)c1 [HEXYL 3,4-DIHYDROXYBENZOATE]",–,3.04,3.41,Active,–,Active,Active,0.3,–,–
"CCCCCCCCOC(=O)c1ccc(O)c(O)c1 [OCTYL 3,4-DIHYDROXYBENZOATE]",–,3.89,–,–,–,Active,–,–,Active,Active
